The source made the active and inactive calls. No cut-off for these calls is given here.
Legend:
Plasmodium falciparum [1] = experiment: Antiplasmodial activity against chloroquine-sensitive Plasmodium falciparum 3D7 infected in human erythrocytes assessed as reduction in microbial growth after 72 hrs by SYBR green I staining based fluorescence assay; type: functional, organism-based; details: for Activity: Erythrocyte; for EC50: 3D7, Erythrocyte
Outline: (§1)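 SYBR Green I assay: twofold serial dilutions on P. falciparum cultures at 1% parasitemia, 1% hematocrit, 37 °C, 5% CO₂, 72 h, max 0.1% DMSO. DMSO and CQ as growth and inhibition controls. Plates frozen at −80 °C, thawed, lysed in Tris/saponin/EDTA/Triton buffer with 0.01% SYBR Green I, 1 h dark at room temperature. Fluorescence read at 485 ex/530 em. EC50 by nonlinear dose–response fit.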

Plasmodium falciparum [2] = experiment: Antiplasmodial activity against chloroquine-resistant Plasmodium falciparum Dd2 infected in human erythrocytes assessed as reduction in microbial growth after 72 hrs by SYBR green I staining based fluorescence assay; type: functional, organism-based; details: Dd2, Erythrocyte; outline: as §1
[3] = Resistant index, ratio of EC50 for antiplasmodial activity against chloroquine-resistant Plasmodium falciparum Dd2 to antiplasmodial activity against chloroquine-sensitive Plasmodium falciparum 3D7; type: functional

Fc1cccnc1/C=C/c1cc(NCCCCN2CCOCC2)c2cc(Cl)ccc2n1
Activity (Plasmodium falciparum [1]): Active
EC50 (Plasmodium falciparum [2]): 197 nM

Fc1ccc(/C=C/c2cc(NCCCCN3CCOCC3)c3cc(Cl)ccc3n2)c(F)c1
EC50 (Plasmodium falciparum [2]): 72.6 nM

CN(C)CCNc1cc(/C=C/c2ccc([N+](=O)[O-])cc2)nc2ccc(Cl)cc12
EC50 (Plasmodium falciparum [2]): 28.7 nM

Clc1ccc2nc(-c3ccccc3)cc(NCCCCN3CCOCC3)c2c1
EC50 (Plasmodium falciparum [2]): 423 nM

CN(C)CCNc1cc(/C=C/c2ccc([N+](=O)[O-])cc2)nc2ccccc12
EC50 (Plasmodium falciparum [2]): 47.9 nM

CN(C)CCCCNc1cc(/C=C/c2ccc(F)cc2)nc2ccc(Cl)cc12
EC50 (Plasmodium falciparum [2]): 51.2 nM

Cc1cc(NCCN(C)C)c2cc(Cl)ccc2n1
EC50 (Plasmodium falciparum [2]): 732 nM

Fc1ccc(/C=C/c2cc(N3CCCC3)c3cc(Cl)ccc3n2)cc1
EC50 (Plasmodium falciparum [2]): 428 nM

CN(C)CCNc1cc(/C=C/c2cccs2)nc2ccc(Cl)cc12
EC50 (Plasmodium falciparum [2]): 29.7 nM

CN(C)CCNc1cc(/C=C/c2nccs2)nc2ccc(Cl)cc12
EC50 (Plasmodium falciparum [2]): 240 nM

Fc1cc(F)cc(/C=C/c2cc(NCCCCN3CCOCC3)c3cc(Cl)ccc3n2)c1
EC50 (Plasmodium falciparum [2]): 185 nM

Clc1ccc2nc(/C=C/c3ccncc3)cc(N3CCN(c4ccccn4)CC3)c2c1
EC50 (Plasmodium falciparum [1]): 155 nM
EC50 (Plasmodium falciparum [2]): 2570 nM

COc1ccc2nc(/C=C/c3cccc([N+](=O)[O-])c3)cc(NCCN(C)C)c2c1
EC50 (Plasmodium falciparum [2]): 49.5 nM

CN(C)CCNc1cc(/C=C/c2ccco2)nc2ccc(Cl)cc12
EC50 (Plasmodium falciparum [2]): 37 nM

Fc1ccc(/C=C/c2cc(Nc3ccc(N4CCCCC4)cc3)c3cc(Cl)ccc3n2)cc1
EC50 (Plasmodium falciparum [1]): 155 nM
EC50 (Plasmodium falciparum [2]): 667 nM

Fc1ccc(/C=C/c2cc(NCCCN3CCOCC3)c3cc(Cl)ccc3n2)cc1
EC50 (Plasmodium falciparum [2]): 40.8 nM

CN(C)CCCCNc1cc(/C=C/c2ccccc2)nc2ccc(Cl)cc12
EC50 (Plasmodium falciparum [2]): 68 nM

COc1ccc2nc(/C=C/c3ccc([N+](=O)[O-])cc3)cc(NCCN(C)C)c2c1
EC50 (Plasmodium falciparum [2]): 28.6 nM

CN(C)CCNc1cc(/C=C/c2ccco2)nc2ccc(F)cc12
EC50 (Plasmodium falciparum [2]): 82.6 nM

Clc1ccc2nc(-c3ccncc3)cc(NCCCCN3CCOCC3)c2c1
EC50 (Plasmodium falciparum [2]): 796 nM

COc1ccc2nc(/C=C/c3cc(NCCN(C)C)c4cc(Cl)ccc4n3)ccc2c1
EC50 (Plasmodium falciparum [2]): 281 nM
Ratio EC50 [3]: > 1.3

CN(C)CCNc1cc(/C=C/c2ccccc2)nc2ccccc12
EC50 (Plasmodium falciparum [2]): 80.7 nM

Fc1cnccc1/C=C/c1cc(NCCCCN2CCOCC2)c2cc(Cl)ccc2n1
EC50 (Plasmodium falciparum [2]): 79.6 nM

COc1ccc2nc(/C=C/c3ccccc3)cc(NCCN(C)C)c2c1
Activity (Plasmodium falciparum [1]): Active
EC50 (Plasmodium falciparum [2]): 41.2 nM
Ratio EC50 [3]: > 1.3

Fc1ccc(/C=C/c2cc(NCCN3CCCC3)c3cc(Cl)ccc3n2)cc1
EC50 (Plasmodium falciparum [2]): 92.3 nM

COc1ccc(/C=C/c2cc(NCCN(C)C)c3cc(OC)ccc3n2)cc1
EC50 (Plasmodium falciparum [2]): 43.6 nM

COc1ccc(/C=C/c2cc(NCCN(C)C)c3cc(F)ccc3n2)cc1OC
EC50 (Plasmodium falciparum [2]): 41.1 nM

COc1ccc2nc(CCc3ccncc3)cc(NCCN(C)C)c2c1
EC50 (Plasmodium falciparum [2]): 709 nM

Clc1ccc2nc(/C=C/c3ccncc3)cc(N3CCOCC3)c2c1
EC50 (Plasmodium falciparum [2]): 3590 nM

CN(C)CCNc1cc(/C=C/c2ccncc2)nc2ccc(F)cc12
EC50 (Plasmodium falciparum [2]): 36.1 nM

CN1CCN(CCCCNc2cc(/C=C/c3ccc(F)cc3)nc3ccc(Cl)cc23)CC1
EC50 (Plasmodium falciparum [2]): 43 nM

COc1ccc2nc(/C=C/c3ccccn3)cc(NCCN(C)C)c2c1
EC50 (Plasmodium falciparum [2]): 1030 nM

COc1ccc2nc(/C=C/c3ccco3)cc(NCCN(C)C)c2c1
EC50 (Plasmodium falciparum [2]): 88.7 nM

CN(C)CCCCNc1cc(/C=C/c2ccc([N+](=O)[O-])cc2)nc2ccc(Cl)cc12
EC50 (Plasmodium falciparum [2]): 52.5 nM

Clc1ccc2nc(/C=C/c3ccncc3)cc(N3CCCC3)c2c1
EC50 (Plasmodium falciparum [2]): 1180 nM

COc1ccc2nc(/C=C/c3ccncc3)cc(NCCN(C)C)c2c1
EC50 (Plasmodium falciparum [2]): 38.8 nM

Fc1ccc(/C=C/c2cc(NCCCCN3CCOCC3)c3cc(Cl)ccc3n2)nc1
EC50 (Plasmodium falciparum [2]): 73.1 nM

Clc1ccc2nc(/C=C/C=C/c3ccccc3)cc(NCCCCN3CCOCC3)c2c1
EC50 (Plasmodium falciparum [2]): 143 nM

COc1ccc(/C=C/c2cc(NCCN(C)C)c3cc(Cl)ccc3n2)cc1OC
EC50 (Plasmodium falciparum [2]): 38.9 nM

Fc1ccc(/C=C/c2cc(NCCCCN3CCOCC3)c3cc(Cl)ccc3n2)cn1
Activity (Plasmodium falciparum [1]): Active
EC50 (Plasmodium falciparum [2]): 54.6 nM

CN(C)CCNc1cc(CCc2ccncc2)nc2ccc(Cl)cc12
EC50 (Plasmodium falciparum [2]): 259 nM

COc1ccc(/C=C/c2cc(NCCN(C)C)c3cc(F)ccc3n2)cc1
EC50 (Plasmodium falciparum [2]): 37.8 nM

Clc1ccc2nc(/C=C/c3ccccc3)cc(NCCN3CCCC3)c2c1
EC50 (Plasmodium falciparum [2]): 107 nM

CN1CCN(CCNc2cc(/C=C/c3ccncc3)nc3ccc(Cl)cc23)CC1
EC50 (Plasmodium falciparum [2]): 53.3 nM

CN(C)CCNc1cc(/C=C/c2ccc([N+](=O)[O-])cc2)nc2ccc(F)cc12
EC50 (Plasmodium falciparum [2]): 30.9 nM

Fc1cc(/C=C/c2cc(NCCCCN3CCOCC3)c3cc(Cl)ccc3n2)cc(F)c1F
EC50 (Plasmodium falciparum [2]): 130 nM

CN(C)CCNc1cc(/C=C/c2cccs2)nc2ccc(F)cc12
EC50 (Plasmodium falciparum [2]): 111 nM

CN(C)CCNc1cc(/C=C/c2cc3ccccc3[nH]2)nc2ccc(Cl)cc12
EC50 (Plasmodium falciparum [2]): 95.9 nM
Ratio EC50 [3]: > 1.3

COc1cc(/C=C/c2cc(NCCN(C)C)c3cc(Cl)ccc3n2)cc(OC)c1OC
EC50 (Plasmodium falciparum [2]): 44.4 nM

COc1ccc2nc(C)cc(NCCN(C)C)c2c1
EC50 (Plasmodium falciparum [2]): 5520 nM

FC(F)(F)Oc1ccc(/C=C/c2cc(NCCCCN3CCOCC3)c3cc(Cl)ccc3n2)cc1
EC50 (Plasmodium falciparum [2]): 56.6 nM

Fc1cc(F)c(/C=C/c2cc(NCCCCN3CCOCC3)c3cc(Cl)ccc3n2)cc1F
Activity (Plasmodium falciparum [1]): Active
EC50 (Plasmodium falciparum [2]): 197 nM

COc1ccc2nc(/C=C/c3ccccc3[N+](=O)[O-])cc(NCCN(C)C)c2c1
EC50 (Plasmodium falciparum [2]): 56.3 nM

CN(C)CCNc1cc(/C=C/c2cccc3ccccc23)nc2ccc(Cl)cc12
EC50 (Plasmodium falciparum [2]): 373 nM
Ratio EC50 [3]: > 1.3

Fc1ccc(/C=C/C=C/c2cc(NCCCCN3CCOCC3)c3cc(Cl)ccc3n2)cc1
EC50 (Plasmodium falciparum [2]): 96.5 nM

FC(F)(F)c1ccccc1/C=C/c1cc(NCCCCN2CCOCC2)c2cc(Cl)ccc2n1
EC50 (Plasmodium falciparum [2]): 104 nM

Fc1ccc(/C=C/c2cc(N3CCC(N4CCCCC4)CC3)c3cc(Cl)ccc3n2)cc1
EC50 (Plasmodium falciparum [1]): 155 nM
EC50 (Plasmodium falciparum [2]): 487 nM

CN(C)CCNc1cc(/C=C/c2cccnc2)nc2ccc(Cl)cc12
EC50 (Plasmodium falciparum [2]): 33.6 nM

N#Cc1ccc(/C=C/c2cc(N3CCOCC3)c3cc(Cl)ccc3n2)cc1
EC50 (Plasmodium falciparum [2]): 1010 nM

FC(F)(F)c1cc(/C=C/c2cc(NCCCCN3CCOCC3)c3cc(Cl)ccc3n2)cc(C(F)(F)F)c1
EC50 (Plasmodium falciparum [2]): 108 nM

FC(F)(F)c1ccc(/C=C/c2cc(NCCCN3CCOCC3)c3cc(Cl)ccc3n2)cc1
EC50 (Plasmodium falciparum [2]): 84.8 nM

Fc1ccc(/C=C/c2cc(N3CCOCC3)c3cc(Cl)ccc3n2)cc1
EC50 (Plasmodium falciparum [2]): 6750 nM

FC(F)(F)c1cccc(/C=C/c2cc(NCCCCN3CCOCC3)c3cc(Cl)ccc3n2)c1
EC50 (Plasmodium falciparum [2]): 33.9 nM

CN(C)CCNc1cc(/C=C/c2ccccc2)nc2ccc(Cl)cc12
EC50 (Plasmodium falciparum [2]): 22.4 nM

CN(C)CCNc1cc(/C=C/C2CCCCC2)nc2ccc(Cl)cc12
EC50 (Plasmodium falciparum [2]): 394 nM
Ratio EC50 [3]: > 1.3

Fc1ccc(/C=C/c2cc(N3CCN(c4ccccn4)CC3)c3cc(Cl)ccc3n2)cc1
EC50 (Plasmodium falciparum [1]): 155 nM
EC50 (Plasmodium falciparum [2]): 3300 nM

Clc1ccc2nc(/C=C/c3ccncc3)cc(NCCN3CCCC3)c2c1
EC50 (Plasmodium falciparum [2]): 67.7 nM

Cc1cc(NCCCCN(C)C)c2cc(Cl)ccc2n1
EC50 (Plasmodium falciparum [2]): 1240 nM

CN(C)CCNc1cc(/C=C/c2ccc(F)cc2)nc2ccccc12
EC50 (Plasmodium falciparum [2]): 25.5 nM

CN(C)CCNc1cc(/C=C/c2ccc(F)cc2)nc2ccc(F)cc12
EC50 (Plasmodium falciparum [2]): 30.9 nM

COc1ccc2nc(/C=C/c3ccc(F)cc3)cc(NCCN(C)C)c2c1
EC50 (Plasmodium falciparum [2]): 32.9 nM

COc1ccc2nc(/C=C/c3cccs3)cc(NCCN(C)C)c2c1
EC50 (Plasmodium falciparum [2]): 80 nM

CN(C)CCNc1cc(/C=C/c2ccc(N(C)C)cc2)nc2ccc(Cl)cc12
EC50 (Plasmodium falciparum [2]): 88.3 nM
Ratio EC50 [3]: > 1.3

CN(C)CCNc1cc(/C=C/c2ccccn2)nc2ccc(Cl)cc12
EC50 (Plasmodium falciparum [2]): 67.5 nM

Clc1ccc2nc(/C=C/c3ccncc3)cc(NCCN3CCOCC3)c2c1
EC50 (Plasmodium falciparum [2]): 137 nM

Clc1ccc2nc(/C=C/c3ccncc3)cc(Nc3ccc(N4CCCCC4)cc3)c2c1
EC50 (Plasmodium falciparum [1]): 155 nM
EC50 (Plasmodium falciparum [2]): 793 nM

COc1cc(/C=C/c2cc(NCCN(C)C)c3cc(F)ccc3n2)cc(OC)c1OC
EC50 (Plasmodium falciparum [2]): 38.6 nM

CN1CCN(CCCCNc2cc(/C=C/c3ccccc3)nc3ccc(Cl)cc23)CC1
EC50 (Plasmodium falciparum [2]): 58.9 nM

COc1ccc(/C=C/c2cc(NCCN(C)C)c3cc(Cl)ccc3n2)cc1
EC50 (Plasmodium falciparum [2]): 34.8 nM

COc1ccc2nc(/C=C/c3cccnc3)cc(NCCN(C)C)c2c1
EC50 (Plasmodium falciparum [2]): 71 nM

CN(C)CCNc1cc(/C=C/c2cncnc2)nc2ccc(Cl)cc12
EC50 (Plasmodium falciparum [2]): 155 nM
Ratio EC50 [3]: > 1.3

CN(C)CCNc1cc(/C=C/c2ccccc2)nc2ccc(F)cc12
EC50 (Plasmodium falciparum [2]): 21 nM

Fc1cc(F)c(F)c(/C=C/c2cc(NCCCCN3CCOCC3)c3cc(Cl)ccc3n2)c1
Activity (Plasmodium falciparum [1]): Active
EC50 (Plasmodium falciparum [2]): 588 nM

From ChEMBL document CHEMBL4665829, “Synthesis, Structure-Activity Relationship, and Antimalarial Efficacy of 6-Chloro-2-arylvinylquinolines” (J Med Chem, 2020)
